Assay results gathered from unrelated publications.
Lines come from different studies, so protocols differ.
Target: Interleukin-1 receptor-associated kinase 1 (IRAK1, Homo sapiens, UniProt P51617)

| Structure (SMILES) | observed | action | method | concentration | endpoint | result |
| --- | --- | --- | --- | --- | --- | --- |
| CNC(=O)Nc1ccc2c(c1)CC[C@@]21OC(=O)N(CC(=O)N(Cc2ccc(F)cc2)[C@@H](C)C(F)(F)F)C1=O | cell-free assay |  | competition with immobilised ligand | 1 µM | remaining binding | 71% |
| COc1cc(Nc2cnc(C#N)c(O[C@H](C)CN(C)C)n2)ncc1-c1cnn(C)c1 | enzyme activity | inhibitor | radiometric | 1 µM | remaining activity | 17% |
| CCN(CC)c1ccc(C2=NNC(=O)CC2C)cc1[N+](=O)[O-] (centres unmarked) | enzyme activity | inhibitor |  | 10 µM | remaining activity | 89% |
| CNC(=O)Nc1ccc2c(c1)[C@@]1(CC2)OC(=O)N(CC(=O)N(Cc2ccc(F)cc2)[C@@H](C)C(F)(F)F)C1=O | cell-free assay |  | competition with immobilised ligand | 1 µM | remaining binding | 88% |
| Cc1ccc(Nc2nccc(N(C)c3ccc4c(C)n(C)nc4c3)n2)cc1S(N)(=O)=O | enzyme activity | inhibitor |  | 10 µM | inhibition | 25% |
| CN(C)C1CCN(CC#Cc2nn(C3CCCC3)c3nc(NCc4ccccc4)ncc23)C1 (centres unmarked) | enzyme activity | inhibitor | FRET | 0.1 µM | inhibition | 6% |
| COc1cccc2c(NCc3ccccc3)nc(-n3c(N)nc4ccccc43)nc12 | target engagement in cells | inhibitor | chemoproteomics | 20 mM | inhibition | -2.2% |
| CS(=O)(=O)c1cc(C2(NC(=O)c3cncc4c3cnn4-c3ccc(F)cc3)CC2)ccn1 | cell-free assay |  | competition with immobilised ligand | 1 µM | remaining binding | 87% |
| O=C1Nc2ccc(Cl)cc2C1=Cc1cc(Cl)c(O)c(Cl)c1 | cell-free assay |  |  | 0.5 µM | remaining signal | 95.4% |
| Cc1nc(Cc2cccc(C(F)(F)F)c2)sc1-c1ccc(C(N)=O)nc1 | cell-free assay |  | competition with immobilised ligand | 1 µM | remaining binding | 100% |
| O=C(Nc1cnn(-c2csc(C(=O)NC3COC3)c2)c1)Nc1ccccc1Cl | enzyme activity | inhibitor |  | 5 µM | remaining activity | 112% |
| CNC(=O)c1cc(Oc2ccc(NC(=O)Nc3ccc(Cl)c(C(F)(F)F)c3)cc2)ccn1 | enzyme activity | inhibitor |  | 10 µM | inhibition | 60% |
| COc1ccc2c(c1)O[C@H](c1ccc(OC)c(OC)c1)C[C@@H]2NC(=O)C1(c2ccc3c(c2)OC(F)(F)O3)CC1 | cell-free assay |  | competition with immobilised ligand | 1 µM | remaining binding | 93% |
| Cc1ccc(C(=O)Nc2ccc(CN3CCN(C)CC3)c(C(F)(F)F)c2)cc1C#Cc1cnc2cccnn12 | enzyme activity | inhibitor |  | 23.5 nM | remaining activity | 54% |
| CC(=O)N1CCC(c2ccc(C(=O)NC3=NCCN3)cc2C(F)(F)F)CC1 | cell-free assay |  | competition with immobilised ligand | 1 µM | remaining binding | 78% |
| FC(F)(F)Oc1cccc(-c2cnc3ccc(-c4ccncc4)nn23)c1 | enzyme activity | inhibitor | radiometric | 1 µM | activity vs control | 52% |
| CN(C)CC#Cc1ccc(OCCCc2sc(N3CCc4cccc(C(=O)Nc5nc6ccccc6s5)c4C3)nc2C(=O)O)c(F)c1 | cell-free assay |  | competition with immobilised ligand | 1 µM | remaining binding | 100% |
| COc1cc(-c2cc(-c3ccc(N4CCNCC4)cc3)cnc2C)cc(OC)c1OC | enzyme activity | inhibitor |  | 1 µM | inhibition | 1% |
| COCCOc1nc(-c2ccc(Cl)nc2)nc2c1CN(C(=O)c1ncn3ccccc13)CC2 | cell-free assay |  | competition with immobilised ligand | 0.1 µM | remaining binding | 100% |
| CC(C)(O)[C@H]1CC[C@H](Nc2ccc3ncc(-c4cccc(C(F)(F)F)c4)n3n2)CC1 | enzyme activity | inhibitor |  | 1 µM | remaining activity | 87.1% |
| CCN(CC)CCNC(=O)c1c(C)[nH]c(/C=C2\C(=O)Nc3ccc(F)cc32)c1C | enzyme activity | inhibitor |  | 10 µM | inhibition | 86% |
| c1ccc(CNc2nc(N3CCOc4ccccc43)nc3c2CCCC3)cc1 | target engagement in cells | inhibitor | chemoproteomics | 20 mM | inhibition | -2.4% |
| CC(C)(C)c1nc(-c2cccc(NS(=O)(=O)c3c(F)cccc3F)c2F)c(-c2ccnc(N)n2)s1 | enzyme activity | inhibitor | radiometric | 1 µM | remaining activity | 84% |
| Cc1sc(C(=O)NC2COC2)cc1-n1cc(NC(=O)Nc2c(F)cccc2Cl)cn1 | enzyme activity | inhibitor |  | 10 µM | remaining activity | 79.9% |
| N#CCCc1ccc2c(c1)-c1[nH]c3ccc([N+](=O)[O-])cc3c1CC(=O)N2 | cell-free assay |  |  | 0.5 µM | remaining signal | 74.9% |
| C=CC(=O)Nc1cc(Nc2nccc(Nc3cc(Cl)c(F)cc3C(C)(C)O)n2)c(OC)cc1N1CC[C@@H](N(C)C)C1 | enzyme activity | inhibitor |  | 1 µM | inhibition | 11% |
| Cc1cc(NC(=O)c2cccc3cc(-c4cccc5[nH]nc(N)c45)ccc23)ccc1F | enzyme activity | inhibitor |  | 0.1 µM | activity vs control | 100% |
| O=C1NC(=O)c2cc(Nc3ccc(F)cc3)c(Nc3ccc(F)cc3)cc21 | cell-free assay |  |  | 0.5 µM | remaining signal | 88.5% |
| Nc1ncnc2occ(-c3ccc(NC(=O)Nc4cc(C(F)(F)F)ccc4F)cc3)c12 | cell-free assay | inhibitor |  | 20 µM | remaining signal | 0.85% |
